Screening data: PubChem, several laboratories
AHR act – AHR activators, primary screen, cell-based, luminescence, luciferase reporter, human | Aryl hydrocarbon receptor (Homo sapiens), P35869 | AHR-responsive luciferase reporter cells | activation, % at 5 µM | 320,000 tested, 2.5% active; in the data active = activation above about 47%
SR-BI DiI inh – inhibitors of SR-BI mediated HDL lipid uptake, primary screen, ldlA[mSR-BI] cells, fluorescence, single point; Scavenger receptor class B member 1 (Mus musculus), Q61009; ldlA[mSR-BI] CHO cells, DiI-HDL uptake fluorescence, 3 h; inhibition, % at 12.5 µM; 320,000 tested, 0.96% active;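 active = mean replicate inhibition of at least 70% and a set share of replicates each scoring 70 or more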
Target sequence (Q61009 whole entry, looked up): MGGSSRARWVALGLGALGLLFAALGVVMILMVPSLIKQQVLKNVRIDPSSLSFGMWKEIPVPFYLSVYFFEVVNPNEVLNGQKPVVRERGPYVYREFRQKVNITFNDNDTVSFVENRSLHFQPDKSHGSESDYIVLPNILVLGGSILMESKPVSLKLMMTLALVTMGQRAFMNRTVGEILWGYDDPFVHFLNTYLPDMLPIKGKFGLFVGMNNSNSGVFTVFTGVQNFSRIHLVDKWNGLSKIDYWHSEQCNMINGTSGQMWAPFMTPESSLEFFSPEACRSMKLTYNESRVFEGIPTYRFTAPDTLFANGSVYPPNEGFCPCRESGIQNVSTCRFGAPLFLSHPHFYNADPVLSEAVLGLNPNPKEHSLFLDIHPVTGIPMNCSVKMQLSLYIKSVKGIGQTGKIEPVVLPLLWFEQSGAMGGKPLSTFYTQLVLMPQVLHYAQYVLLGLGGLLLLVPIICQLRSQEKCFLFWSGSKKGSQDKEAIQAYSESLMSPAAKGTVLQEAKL
GASC-1 inh – inhibitors of GASC-1 histone demethylase, primary screen, biochemical, fluorescence, DELFIA europium; Lysine-specific demethylase 4C (Homo sapiens), Q9H3R0; GST-JMJD2C(1-420) H3K9me3 demethylation; inhibition, % at 2.35 µM; 330,000 tested, 0.069% active;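 active = more than half of a compound's replicate wells show inhibition beyond 50%, single wells judged on their own value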;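 note: signal counts dimethyl H3K9 product captured on neutravidin plate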
SR-BI uptake up – activators of SR-BI mediated DiI-HDL uptake, primary screen, ldlA[mSR-BI] CHO cells, DiI fluorescence; 320,000 tested, 0.096% active; activation, % at 12.5 µM; 3 h; 100 = double the neutral-control signal;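 active = mean replicate activation of at least 60% and every replicate at or above 60%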
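System: LDL receptor-deficient CHO ldlA cells overexpressing murine SR-BI | Timing: 3 h uptake period with compound, 37 °C | Medium: HEPES-buffered (25 mM, pH 7.4) F12 plus 0.5% BSA | Dosing: Single-point compound dose | Signal: Bottom-read fluorescence, 550/595 nm | Read-out: Retained DiI signal reflecting DiI-HDL uptake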
FXN GAA850 act – FXN promoter activators, primary screen, cell-based, luciferase luminescence, HEK293 lucGAA850; HEK293 lucGAA850 FXN promoter luciferase reporter, 24 h; percent of 10 µM SAHA response; activation, % at 6 µM; AID 540364, 2011; 360,000 tested, 0.56% active;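 active = activation above the average of all compounds screened plus 3 SD, cutoff fixed separately per campaign, cut at about 7.5% in these data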
Hits are given with their value; - = inactive; ? = inconclusive; . = no result shown. This is a sample that favours compounds with a hit; in the whole collection about 3.7% have one here.

SMILES	AHR act	SR-BI DiI inh	GASC-1 inh	SR-BI uptake up	FXN GAA850 act
CCCCn1c(N)c(-c2nc3ccccc3s2)c2c([N+](=O)[O-])nn(C)c(=O)c21	-	93	-	-	-
CCCS(=O)(=O)NC(=O)C1(C)CCCN(C(=O)c2c(F)ccc(C)c2F)C1 (configuration not stated)	.	.	.	.	-
COc1ccc(N2CCN(c3ccc(C(=O)O)cc3[N+](=O)[O-])CC2)cc1	-	-	-	-	-
CCc1cc2cccc(C)c2nc1SCC(=O)NNC(=O)c1ccco1	-	-	-	-	-
Cc1cc(-c2cc(-c3ccccc3)on2)nc(NC2CCCC2)n1	-	80.5	-	-	-
OCc1ccccc1-c1cnc2sc(NCc3ccc(F)cc3)nn12	.	.	.	.	-
CCN(CC)S(=O)(=O)c1ccc(C(=O)NCCc2cc3c(OC)ccc(OC)c3[nH]c2=O)cc1	-	89	-	-	-
C/C(=N\Nc1ccc(C)c(Cl)c1)c1cccnc1	54	-	-	-	-
O=[N+]([O-])c1ccc(O)c(/C=N\N=C2c3ccccc3-c3ccccc32)c1	47.5	-	-	-	-
COc1ccc(-n2cc(-c3ccccc3)c3c(N4CC(C)OC(C)C4)ncnc32)cc1 (configuration not stated)	-	76	-	-	-
COc1ccccc1NC(=O)NCc1ccco1	-	-	-	-	-
O=C(N/C=N/OCc1ccc(Cl)cc1Cl)NOCc1ncc(C(F)(F)F)cc1Cl	-	83	-	-	-
O=C(COC(=O)Cc1n[nH]c(=O)c2ccccc12)NNC(=O)c1ccc(Cl)cc1	-	-	-	-	-
Cc1cc(NC(=O)c2ccc3sc([C@@H]4O[C@H](CO)[C@H](O)[C@H](O)[C@H]4O)nc3c2)no1	.	.	.	.	-
Cc1cc(C)cc(NC(=O)CSc2nnnn2-c2cccnc2)c1	-	-	-	-	-
C/C(=N\NC(=O)C(O)(c1ccccc1)c1ccccc1)c1ccc(C)o1	-	-	-	-	-
COC(=O)[C@@H]1C[C@H]2CC[C@H](O)C[C@H]2N1Cc1ccc(Cl)cc1	-	-	?	-	-
CCn1c(/C=C/c2cc[n+](C)cc2)nc2ccccc21	-	-	-	-	-
O=C(NNc1nc2ccccc2s1)c1ccc(F)cc1	53.9	-	-	-	-
CCn1c(SCC(=O)Nc2cccc(NC(C)=O)c2)nc2c([nH]c3ccccc32)c1=O	57	-	-	-	-
Cc1ccsc1/C=N/NC(=O)c1nnn(-c2nonc2N)c1-c1ccccc1	-	-	-	-	-
CC(=O)Nc1sc2c(c1C#N)CCCCC2	-	-	.	-	-
O=C1CSCN1c1ccc(Cl)cc1	-	-	-	-	-
O=C(OC[C@H]1O[C@@H](OC(=O)c2cc(O)c(O)c(OC(=O)c3cc(O)c(O)c(O)c3)c2)[C@H](OC(=O)c2cc(O)c(O)c(OC(=O)c3cc(O)c(O)c(O)c3)c2)[C@@H](OC(=O)c2cc(O)c(O)c(OC(=O)c3cc(O)c(O)c(O)c3)c2)[C@@H]1OC(=O)c1cc(O)c(O)c(OC(=O)c2cc(O)c(O)c(O)c2)c1)c1cc(O)c(O)c(OC(=O)c2cc(O)c(O)c(O)c2)c1	-	.	.	.	.
COC(=O)N/N=C/c1sc(N2CCCCC2)nc1-c1cccs1	-	-	-	-	-
SMILES	AHR act	SR-BI DiI inh	GASC-1 inh	SR-BI uptake up	FXN GAA850 act
Cn1c(SCC(=O)N2CCCCC2)nc2c([nH]c3ccccc32)c1=O	-	-	-	-	-
O=C(N/N=C/c1cn(-c2ccccc2)nc1-c1cccnc1)c1cccnc1	-	-	-	-	-
CCCCCCN1C=C/C(=C\C=C(C#N)C#N)c2ccccc21	-	76	-	-	-
COc1ccc(Cl)cc1-c1cc(C(=O)NCc2ccco2)[nH]n1	.	.	.	.	-
Cc1ccc2nc(SC(C(=O)Nc3ccc(F)cc3)c3ccccc3)[nH]c2c1 (configuration not stated)	79	-	-	-	-
c1cncc(Nc2nc(-c3cccs3)cs2)c1	58	-	-	-	-
Cc1ccccc1OCC(=O)N/N=C1\CCOc2c(C)cccc21	-	-	-	-	-
CC(=O)Nc1ccc(C(=O)NNC(=O)C2C3CCCCC32)cc1 (configuration not stated)	-	-	-	-	-
CCC1(c2ccccc2)SC(=O)NC1=O (configuration not stated)	.	-	.	-	-
CCC(=O)N1CCN(c2ccc(NC(=O)c3cc4ccccc4o3)cc2Cl)CC1	-	79.0	-	-	-
C#CCNC(=O)C1=C[C@H](C)C[C@H](OCc2ccc(CO)cc2)O1	-	-	-	-	-
COc1ccc(NC(=O)CSc2ccc3nnc(-c4cccnc4)n3n2)cc1	-	-	-	-	-
N#Cc1c(NC(=O)c2ccccc2)sc2c1CCCCC2	-	78.5	-	-	-
CC(=O)OC[C@H]1O[C@H](C/C=N/OC[C@@H](O)[C@H]2O[C@@H]3OC(C)(C)O[C@@H]3[C@H]2O)C=C[C@@H]1OC(C)=O	-	.	-	.	.
COc1cccc(-c2nc(N)nc(SC)c2C#N)c1	-	-	-	-	-
Fc1cccc2sc(Nc3nc4cc5c(cc4s3)OCCO5)nc12	60.3	-	-	-	-
Cc1c(C(c2ccc(O)cc2)c2c(C)n(C)n(-c3ccccc3)c2=O)c(=O)n(-c2ccccc2)n1C	-	-	-	-	-
Cc1c(N=Cc2cc(Br)cc(Br)c2O)cccc1C(=O)O	-	-	-	-	-
COc1cc2nc(Nc3ccc(C)c(C)c3)nc(N)c2cc1OC	-	-	-	-	-
Cc1nc(-c2ccncc2)sc1C(=O)Nc1ccc(Br)cc1	62	-	-	-	-
O=C(Cc1ccccc1)Nc1nnc(-c2cccs2)s1	69	-	-	-	-
COc1ccccc1/C=C/c1ccc2cccc(O)c2n1	75	-	-	-	-
CCNc1nc(NCC)n2c(SCC(=O)Nc3ccc(CC)cc3)nnc2n1	50	-	-	-	-
CC(Oc1cc2oc(=O)c3c(c2cc1Cl)CCCC3)C(=O)NCc1cccnc1 (configuration not stated)	-	-	-	-	-
CN(C)c1nc(-c2cn(CCC#N)c3ccccc23)cs1	62	-	-	-	-
SMILES	AHR act	SR-BI DiI inh	GASC-1 inh	SR-BI uptake up	FXN GAA850 act
CCCC1C(C(=O)OCC)=C(C)NC(C)=C1C(=O)OCC	57	-	-	-	-
O=C(N/N=C/c1cccnc1)c1cc(C2CC2)nc2ccccc12	48	.	-	.	-
COc1ccc(NC(=O)c2cc(CC(C)C)nc3ccccc23)cc1	-	76	-	-	-
Cc1ccc(C)c(NC(=O)c2cc(C)nc3ccccc23)c1	-	79	-	-	-
CC1(C)c2[nH]c3ccccc3c2C[C@H]2C(=O)N(Cc3cccc(F)c3)C(=O)N21	-	-	-	-	-
O=C(O)COc1ccccc1/C=N/NC(=O)c1cc(-c2ccc(Cl)cc2)nc2ccccc12	64	.	-	.	-
Oc1c(Br)cc(C=Nc2ccc3nc(-c4ccccc4)[nH]c3c2)c(O)c1Br	-	-	-	-	.
Cc1ccc2oc(-c3cccc(NC(=O)c4ccc(Br)o4)c3)nc2c1	59.5	-	-	-	-
COc1ccccc1/C=N/N(C(C)=O)c1nc(-c2ccc(F)cc2)cs1	55.9	82.2	-	-	-
